According to ChEMBL document CHEMBL1127825, “Synthesis and in vitro evaluation of 9-anilino-3,6-diaminoacridines active against a multidrug-resistant strain of the malaria parasite Plasmodium falciparum” (J Med Chem, 1994):
≈ marks a conversion by molar mass, not a printed value.

Legend:
Plasmodium falciparum [1] = experiment: Inhibitory concentration against Plasmodium falciparum D6 infected erythrocytes; assay type: functional, organism-based
Plasmodium falciparum [2] = experiment: Inhibitory concentration against Plasmodium falciparum W2 infected erythrocytes; assay type: functional, organism-based
Plasmodium falciparum [3] = experiment: Minimum inhibitory concentration (IC90) against Plasmodium falciparum K1 infected erythrocytes
Plasmodium falciparum [4] = experiment: as above; remark: listed apart in the source
Plasmodium falciparum [5] = experiment: (§1) Inhibitory concentration against Plasmodium falciparum K1 infected erythrocytes; assay type: functional
Jurkat = experiment: Concentration required to reduce growth of human jurkat leukemia cells to 50% of control cultures, determined using a 72 hr continuous exposure; assay type: functional, cell-based
Summary of the method: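 Human Jurkat leukemia cells given continuous drug exposure for 72 h, then counted on a hemocytometer. IC50 is the concentration that cuts cell growth to 50% of untreated controls. Values are means of at least two independent determinations, with variation typically ±15%.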

Plasmodium falciparum [6] = experiment: Inhibitory concentration IC50 against Plasmodium falciparum K1 by [3H]hypoxanthine uptake over 24 hr; assay type: functional, organism-based
Summary of the method: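 K1 strain of P. falciparum (chloroquine- and pyrimethamine-resistant) in infected erythrocyte suspensions at 0.5% initial parasitemia, exposed to drug for 24 h at 37 °C. Read-out is [3H]hypoxanthine incorporation into parasites. IC50 is the concentration giving 50% inhibition relative to untreated controls.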

[7] = In vitro therapeutic index value is the ratio between IC50 values of [J] and [P]; assay type: cell-based; details: human, Jurkat cells; read-out: TI
Plasmodium falciparum [8] = experiment: as §1; assay type: functional, organism-based
Summary of the method: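 Chloroquine- and pyrimethamine-resistant K1 strain in infected erythrocyte suspensions (0.5% initial parasitemia), exposed to drug for 24 h at 37 °C. Read-out: [3H]hypoxanthine incorporation into parasites. IC50 in μM is the concentration that reduces incorporation to 50% of untreated controls.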

[9] = target: T1, DNA topoisomerase 2 (Plasmodium falciparum K1) (UniProt P41001); experiment: Minimum inhibitory concentration required to completely inhibit topoisomerase II activity from Plasmodium falciparum was determined using P4 DNA […] assay
T1 sequence (whole entry): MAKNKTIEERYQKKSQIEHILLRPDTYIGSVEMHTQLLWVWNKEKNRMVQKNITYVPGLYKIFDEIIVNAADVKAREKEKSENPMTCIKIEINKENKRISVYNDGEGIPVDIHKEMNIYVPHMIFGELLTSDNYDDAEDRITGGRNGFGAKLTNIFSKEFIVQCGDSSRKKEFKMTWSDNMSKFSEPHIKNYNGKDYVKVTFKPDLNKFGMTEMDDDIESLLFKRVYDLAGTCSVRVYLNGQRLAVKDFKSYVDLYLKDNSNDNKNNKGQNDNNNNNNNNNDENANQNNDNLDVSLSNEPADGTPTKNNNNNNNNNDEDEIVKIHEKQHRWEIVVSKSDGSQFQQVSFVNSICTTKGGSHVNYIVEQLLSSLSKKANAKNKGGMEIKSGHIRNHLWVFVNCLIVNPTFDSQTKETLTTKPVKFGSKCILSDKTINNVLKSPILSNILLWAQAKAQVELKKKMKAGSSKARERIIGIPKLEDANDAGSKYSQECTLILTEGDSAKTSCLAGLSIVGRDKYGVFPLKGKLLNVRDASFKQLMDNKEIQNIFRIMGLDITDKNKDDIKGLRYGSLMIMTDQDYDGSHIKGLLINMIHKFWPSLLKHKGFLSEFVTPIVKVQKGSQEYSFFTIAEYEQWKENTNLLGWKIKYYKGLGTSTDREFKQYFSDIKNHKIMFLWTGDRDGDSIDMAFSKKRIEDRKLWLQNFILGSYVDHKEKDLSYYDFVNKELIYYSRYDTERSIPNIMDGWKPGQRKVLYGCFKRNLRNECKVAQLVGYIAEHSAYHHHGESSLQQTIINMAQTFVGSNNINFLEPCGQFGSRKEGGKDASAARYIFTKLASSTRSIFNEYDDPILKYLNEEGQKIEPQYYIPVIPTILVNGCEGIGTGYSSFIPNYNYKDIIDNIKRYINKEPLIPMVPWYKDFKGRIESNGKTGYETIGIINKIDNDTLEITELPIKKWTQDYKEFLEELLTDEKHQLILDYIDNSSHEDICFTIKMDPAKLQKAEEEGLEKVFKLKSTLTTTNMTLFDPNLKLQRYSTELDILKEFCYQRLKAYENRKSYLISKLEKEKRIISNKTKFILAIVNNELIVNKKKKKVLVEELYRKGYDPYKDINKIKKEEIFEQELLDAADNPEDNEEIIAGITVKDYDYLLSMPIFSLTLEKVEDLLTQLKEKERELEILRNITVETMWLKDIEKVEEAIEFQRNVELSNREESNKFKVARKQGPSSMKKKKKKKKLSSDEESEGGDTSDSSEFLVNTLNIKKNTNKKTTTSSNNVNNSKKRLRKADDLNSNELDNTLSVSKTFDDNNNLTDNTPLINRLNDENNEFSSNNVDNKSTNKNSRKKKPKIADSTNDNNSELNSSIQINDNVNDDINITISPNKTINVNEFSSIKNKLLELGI

[10] = target: DNA topoisomerase II (Homo sapiens) (UniProt P11388+Q02880); experiment: Minimum inhibitory concentration required to completely inhibit topoisomerase II activity from jurkat human leukemia cells was determined using P4 DNA unknotting assay
Summary of the method: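 Enzyme is a partially purified topoisomerase II extract from midlog Jurkat cells, made by sonication in Tris pH 8/KCl/MgCl2/EGTA buffer with protease inhibitors, then PEG/KCl precipitation. Extract is diluted to a set P4 DNA unknotting activity. Proteinase K method scores unknotting and linearization of phage P4 DNA on 0.7% agarose gels stained with ethidium bromide. MIC is the concentration giving complete inhibition.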

SMILES	IC50 (Plasmodium falciparum [1])	IC50 (Plasmodium falciparum [2])	IC90 (Plasmodium falciparum [3])	IC90 (Plasmodium falciparum [4])	IC50 (Plasmodium falciparum [5])	IC50 (Jurkat)	IC50 (Plasmodium falciparum [6])	selectivity ratio [7]	IC50 (Plasmodium falciparum [8])	MIC [9]	MIC [10]
C=C[C@H]1CN2CC[C@H]1C[C@H]2[C@H](O)c1ccnc2ccc(OC)cc12 [QUININE]	48 nM	100 nM	300 nM								
OC(c1cc(C(F)(F)F)nc2c(C(F)(F)F)cccc12)C1CCCCN1 (stereo not given) [MEFLOQUINE]	17 nM			70 nM							
CCN(CC)CCCC(C)Nc1ccnc2cc(Cl)ccc12 (stereo not given) [CHLOROQUINE]					250 nM						
COc1ccc2nc3cc(Cl)ccc3c(Nc3cc(CN4CCCC4)c(O)c(CN4CCCC4)c3)c2n1 [PYRONARIDINE]	1 nM	0.8 nM			27 nM	4000 nM	2.7 nM	1480			
CN(C)Cc1ccc(Nc2c3ccc(N)cc3nc3cc(N)ccc23)cc1	113 nM	277 nM				> 20000 nM	40 nM	> 500	40 nM	50 µM (≈ 17.9 µg/mL)	20 µM (≈ 7.15 µg/mL)
